Reference: ChEMBL document CHEMBL6083209, “Pyridazinone-based derivatives as anticancer agents endowed with anti-microbial activity: molecular design, synthesis, and biological investigation” (RSC Med Chem, 2024)
≈ marks a conversion by molar mass, not a printed value.

Experiments:
SF-268 = assay: Antiproliferative activity against human SF-268 cells assessed as growth inhibition incubated for 48 hrs by SRB method; assay type: functional
Outline: (§1)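 NCI-60 five-dose screen at 0.01, 0.1, 1, 10 and 100 μM, triplicate wells per dose. Cells were in RPMI 1640 with 5% FBS and 2 mM L-glutamine, pre-grown 24 h and then treated for 48 h at 37 °C. Read-out was TCA fixation and SRB absorbance at 515 nm.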

Candida albicans = assay: Antimicrobial activity against Candida albicans ATCC 10231 by broth microdilution method
UO-31 = assay: Antiproliferative activity against human UO-31 cells assessed as growth inhibition at 10 uM incubated for 48 hrs by SRB method; assay type: functional; details: read-out: GI
Outline: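 NCI-60 one-dose screen at 10 μM. Cells grown in RPMI 1640 with 5% FBS and 2 mM L-glutamine, plated at 5000–40 000 cells/well and preincubated 24 h at 37 °C, 5% CO2. Drug exposure 48 h. Fixed with TCA and stained with 0.4% SRB, absorbance read at 515 nm. Percent growth calculated against untreated control and time-zero plates.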

NCI/ADR-RES = assay: Antiproliferative activity against human NCI-ADR-RES cells assessed as growth inhibition at 10 uM incubated for 48 hrs by SRB method; assay type: functional; details: read-out: GI
Outline: (§2)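 NCI-60 one-dose screen at 10 μM. Cells were grown in RPMI 1640 with 5% FBS and 2 mM L-glutamine and plated at 5000–40 000 cells/well for 24 h. Drug exposure was 48 h at 37 °C, 5% CO2. Cells were fixed with TCA, stained with 0.4% SRB and read at 515 nm. Growth is expressed as percent of untreated control and time-zero plates.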

HOP-92 [1] = assay: Antiproliferative activity against human HOP-92 cells assessed as growth inhibition at 10 uM incubated for 48 hrs by SRB method; assay type: functional; details: read-out: GI; outline: as §2
MCF7 [2] = assay: Antiproliferative activity against human MCF7 cells assessed as growth inhibition incubated for 48 hrs by SRB method; assay type: functional; outline: as §1
Staphylococcus aureus = assay: Antimicrobial activity against Staphylococcus aureus ATCC 29213 by broth microdilution method
EKVX = assay: Antiproliferative activity against human EKVX cells assessed as growth inhibition incubated for 48 hrs by SRB method; assay type: functional; outline: as §1
MCF7 [3] = assay: Antiproliferative activity against human MCF7 cells assessed as growth inhibition at 10 uM incubated for 48 hrs by SRB method; assay type: functional; details: read-out: GI; outline: as §2
UACC-257 = assay: Antiproliferative activity against human UACC-257 cells assessed as growth inhibition incubated for 48 hrs by SRB method; assay type: functional; outline: as §1
SK-MEL-2 = assay: Antiproliferative activity against human SK-MEL-2 cells assessed as growth inhibition incubated for 48 hrs by SRB method; assay type: functional; outline: as §1
Escherichia coli = assay: Antimicrobial activity against Escherichia coli ATCC 25922 by broth microdilution method
SN12C = assay: Antiproliferative activity against human SN12C cells assessed as growth inhibition incubated for 48 hrs by SRB method; assay type: functional; outline: as §1
BT-549 = assay: Antiproliferative activity against human BT-549 cells assessed as growth inhibition at 10 uM incubated for 48 hrs by SRB method; assay type: functional; details: read-out: GI; outline: as §2
SF-295 = assay: Antiproliferative activity against human SF-295 cells assessed as growth inhibition incubated for 48 hrs by SRB method; assay type: functional; outline: as §1
DU-145 = assay: Antiproliferative activity against human DU-145 cells assessed as growth inhibition at 10 uM incubated for 48 hrs by SRB method; assay type: functional; details: read-out: GI; outline: as §2
OVCAR-8 = assay: Antiproliferative activity against human OVCAR-8 cells assessed as growth inhibition incubated for 48 hrs by SRB method; assay type: functional; outline: as §1
NCI-H23 = assay: Antiproliferative activity against human NCI-H23 cells assessed as growth inhibition incubated for 48 hrs by SRB method; assay type: functional; outline: as §1
SK-OV-3 = assay: Antiproliferative activity against human SK-OV-3 cells assessed as growth inhibition at 10 uM incubated for 48 hrs by SRB method; assay type: functional; details: read-out: GI; outline: as §2
MDA-MB-468 [4] = assay: Antiproliferative activity against human MDA-MB-468 cells assessed as growth inhibition at 10 uM incubated for 48 hrs by SRB method; assay type: functional; details: read-out: GI; outline: as §2
SK-MEL-28 = assay: Antiproliferative activity against human SK-MEL-28 cells assessed as growth inhibition incubated for 48 hrs by SRB method; assay type: functional; outline: as §1
SNB-75 = assay: Antiproliferative activity against human SNB-75 cells assessed as growth inhibition incubated for 48 hrs by SRB method; assay type: functional; outline: as §1
786-0 = assay: Antiproliferative activity against human 786-0 cells assessed as growth inhibition at 10 uM incubated for 48 hrs by SRB method; assay type: functional; details: read-out: GI; outline: as §2
A549 = assay: Antiproliferative activity against human A549 cells assessed as growth inhibition at 10 uM incubated for 48 hrs by SRB method; assay type: functional; details: read-out: GI; outline: as §2
CAKI-1 = assay: Antiproliferative activity against human CAKI-1 cells assessed as growth inhibition incubated for 48 hrs by SRB method; assay type: functional; outline: as §1
MDA-MB-468 [5] = assay: Antiproliferative activity against human MDA-MB-468 cells assessed as growth inhibition incubated for 48 hrs by SRB method; assay type: functional; outline: as §1
PC-3 = assay: Antiproliferative activity against human PC-3 cells assessed as growth inhibition incubated for 48 hrs by SRB method; assay type: functional; outline: as §1
U-251 = assay: Antiproliferative activity against human U-251 cells assessed as growth inhibition at 10 uM incubated for 48 hrs by SRB method; assay type: functional; details: read-out: GI; outline: as §2
M14 = assay: Antiproliferative activity against human M14 cells assessed as growth inhibition incubated for 48 hrs by SRB method; assay type: functional; outline: as §1
UACC-62 = assay: Antiproliferative activity against human UACC-62 cells assessed as growth inhibition incubated for 48 hrs by SRB method; assay type: functional
Outline: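 NCI-60 five-dose screen at 0.01, 0.1, 1, 10 and 100 μM, triplicate wells per dose. Cells grown in RPMI 1640/5% FBS, preincubated 24 h, then exposed 48 h at 37 °C. TCA fixation, SRB stain, A515.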

NCI-H226 = assay: Antiproliferative activity against human NCI-H226 cells assessed as growth inhibition at 10 uM incubated for 48 hrs by SRB method; assay type: functional; details: read-out: GI; outline: as §2
HOP-62 = assay: Antiproliferative activity against human HOP-62 cells assessed as growth inhibition at 10 uM incubated for 48 hrs by SRB method; assay type: functional; details: read-out: GI; outline: as §2
HOP-92 [6] = assay: Antiproliferative activity against human HOP-92 cells assessed as growth inhibition incubated for 48 hrs by SRB method; assay type: functional; outline: as §1
LOX IMVI = assay: Antiproliferative activity against human LOX IMVI cells assessed as growth inhibition at 10 uM incubated for 48 hrs by SRB method; assay type: functional; details: read-out: GI; outline: as §2

For `O=c1ccc(/C=C/c2ccc(NC(=S)Nc3cccc(Br)c3)cc2)n[nH]1`, the GI50 (SF-268) was 2820 nM, the MIC (Candida albicans) was 512 µg/mL (≈ 1200 µM) and the inhibition of growth at 10 µM (UO-31) was 76.2%. The inhibition of growth at 10 µM (NCI/ADR-RES) was 85.7%, the inhibition of growth at 10 µM (HOP-92 [1]) was 100% and the GI50 (MCF7 [2]) was 2440 nM. The MIC (Staphylococcus aureus) was 128 µg/mL (≈ 300 µM), the GI50 (EKVX) was 3540 nM and the inhibition of growth at 10 µM (MCF7 [3]) was 72.7%. The GI50 (UACC-257) was 3240 nM, the GI50 (SK-MEL-2) was 1860 nM and the MIC (Escherichia coli) was 512 µg/mL (≈ 1200 µM). For the same compound, the GI50 (SN12C) was 3020 nM, the inhibition of growth at 10 µM (BT-549) was 95.5% and the GI50 (SF-295) was 2690 nM. The inhibition of growth at 10 µM (DU-145) was 91.5%, the GI50 (OVCAR-8) was 3470 nM and the GI50 (NCI-H23) was 3540 nM. It also gave an inhibition of growth at 10 µM (SK-OV-3) of 82.6%, an inhibition of growth at 10 µM (MDA-MB-468 [4]) of 88.1% and a GI50 (SK-MEL-28) of 2000 nM. It also gave a GI50 (SNB-75) of 3980 nM, an inhibition of growth at 10 µM (786-0) of 88.2% and an inhibition of growth at 10 µM (A549) of 74%. For the same compound, the GI50 (CAKI-1) was 2570 nM, the GI50 (MDA-MB-468 [5]) was 1660 nM and the GI50 (PC-3) was 3630 nM. The inhibition of growth at 10 µM (U-251) was 100%, the GI50 (M14) was 2570 nM and the GI50 (UACC-62) was 2340 nM. It also gave an inhibition of growth at 10 µM (NCI-H226) of 88.2%, an inhibition of growth at 10 µM (HOP-62) of 98.1% and a GI50 (HOP-92 [6]) of 2510 nM. The inhibition of growth at 10 µM (LOX IMVI) was 88.8%.
